The values that follow come from ChEMBL document CHEMBL1152726, “Discovery of small molecule human C5a receptor antagonists” (Bioorg Med Chem Lett, 2009).

Data set [1] addresses T1, C5a anaphylatoxin chemotactic receptor 1 (Homo sapiens, UniProt P21730).
T1 sequence (P21730 whole entry): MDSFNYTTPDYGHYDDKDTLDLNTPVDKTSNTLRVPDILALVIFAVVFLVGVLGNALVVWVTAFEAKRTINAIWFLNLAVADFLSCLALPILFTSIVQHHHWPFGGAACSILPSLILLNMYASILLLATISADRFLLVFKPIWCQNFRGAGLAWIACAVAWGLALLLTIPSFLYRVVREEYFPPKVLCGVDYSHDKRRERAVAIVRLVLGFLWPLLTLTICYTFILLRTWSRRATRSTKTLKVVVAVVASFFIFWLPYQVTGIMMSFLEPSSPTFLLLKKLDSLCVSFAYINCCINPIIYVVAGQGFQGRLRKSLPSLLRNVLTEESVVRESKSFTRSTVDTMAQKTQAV
The data set can be described thus: Antagonist activity at human recombinant C5a receptor in HEK cells assessed as inhibition of C5a-induced calcium mobilization. In kind it is functional, cell-based, HEK293. (In general: A change in cytosolic calcium serves as a functional read-out for many receptors and channels.)

A short description of data set [2]: Lipophilicity, log D at pH 7.4. The following applies: buffer.
Data set [3] in a line: Metabolic stability in human liver microsomes assessed as intrinsic clearance. On the technique in general: Liver microsomes are a subcellular fraction often used to study metabolism.
Data set [4] can be described thus: Metabolic stability in Sprague-Dawley rat hepatocytes assessed as intrinsic clearance measured per 10^6 cells.
Data set [5] concerns the target T2, C5a anaphylatoxin chemotactic receptor 1 (Mus musculus) (UniProt P30993).
T2 sequence (whole entry): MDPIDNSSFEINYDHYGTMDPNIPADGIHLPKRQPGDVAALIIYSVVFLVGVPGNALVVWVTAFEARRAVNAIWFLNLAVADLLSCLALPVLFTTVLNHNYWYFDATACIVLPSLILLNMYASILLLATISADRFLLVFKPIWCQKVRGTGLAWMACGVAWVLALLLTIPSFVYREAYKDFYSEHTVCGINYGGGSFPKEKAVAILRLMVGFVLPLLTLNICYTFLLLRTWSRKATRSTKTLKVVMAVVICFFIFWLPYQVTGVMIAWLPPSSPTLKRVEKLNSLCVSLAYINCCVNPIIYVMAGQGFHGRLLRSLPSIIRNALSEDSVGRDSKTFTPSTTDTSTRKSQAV
The data set can be described thus: Antagonist activity at mouse recombinant C5a receptor expressed in HEK cells assessed as inhibition of C5a-induced calcium mobilization at 30 uM. The conditions noted are these: HEK293. In kind it is functional, cell-based. Put shortly: (§1)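 Non-human (dog, mouse or rat) recombinant C5aR cell lines tested for antagonism of C5a-stimulated intracellular calcium mobilization. Values are means of at least two experiments.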

Data set [6] concerns the target T3, C5a anaphylatoxin chemotactic receptor 1 (Rattus norvegicus) (UniProt P97520).
T3 sequence (whole entry): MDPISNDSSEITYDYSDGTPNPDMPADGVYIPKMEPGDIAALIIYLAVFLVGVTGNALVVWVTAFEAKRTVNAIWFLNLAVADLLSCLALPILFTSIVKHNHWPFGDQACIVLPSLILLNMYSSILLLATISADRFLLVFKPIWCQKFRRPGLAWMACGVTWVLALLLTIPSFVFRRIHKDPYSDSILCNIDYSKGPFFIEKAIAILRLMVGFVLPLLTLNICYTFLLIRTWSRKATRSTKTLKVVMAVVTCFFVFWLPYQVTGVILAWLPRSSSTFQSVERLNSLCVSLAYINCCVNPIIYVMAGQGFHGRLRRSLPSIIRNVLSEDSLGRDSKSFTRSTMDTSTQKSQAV
Put plainly: Antagonist activity at rat recombinant C5a receptor expressed in HEK cells assessed as inhibition of C5a-induced calcium mobilization at 30 uM. Format: functional, cell-based. The conditions noted are these: HEK293. In a few lines:
as §1

The target of data set [7] is T4, C5a anaphylatoxin chemotactic receptor 1 (Canis lupus familiaris) (UniProt P30992).
T4 sequence (whole entry): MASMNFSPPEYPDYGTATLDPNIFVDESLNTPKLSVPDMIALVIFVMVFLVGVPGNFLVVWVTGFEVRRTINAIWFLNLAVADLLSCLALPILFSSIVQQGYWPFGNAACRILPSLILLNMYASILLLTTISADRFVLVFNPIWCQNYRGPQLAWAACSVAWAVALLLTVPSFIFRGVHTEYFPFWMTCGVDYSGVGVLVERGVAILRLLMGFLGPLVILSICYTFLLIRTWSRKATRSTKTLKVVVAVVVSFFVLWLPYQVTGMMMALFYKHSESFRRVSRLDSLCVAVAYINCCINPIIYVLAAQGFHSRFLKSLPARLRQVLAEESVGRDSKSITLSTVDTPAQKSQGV
The data set can be described thus: Antagonist activity at dog recombinant C5a receptor expressed in HEK cells assessed as inhibition of C5a-induced calcium mobilization at 30 uM. In kind it is functional, cell-based. The following applies: HEK293. In a few lines: as §1

Data set [8] deals with T1, C5a anaphylatoxin chemotactic receptor 1. The data set can be described thus: Displacement of [Alexa647]C5a from human recombinant C5a receptor expressed in HEK cells by whole cell binding assay. Format: cell-based, HEK293. In a few lines: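 Whole-cell FMAT competition binding measured inhibition of Alexa-647-labeled C5a binding to HEK-293 cells co-expressing human recombinant C5aR and Gα16. pIC50 derived; values are means of at least two experiments.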

Data set [9] shares this target.
For data set [10] the target is unchanged. Put plainly: Displacement of [125I]C5a from human recombinant C5a receptor expressed in HEK cells by membrane binding assay.
For data set [11] the target is unchanged. The data set can be described thus: Displacement of from human recombinant C5a receptor expressed in HEK cells by membrane binding assay in presence.

Active and inactive are the calls of the source. The rule behind the calls is not given here.

Consider `CN(C(=O)c1ccccc1)C(C(=O)NC1CCCC1)c1ccccc1F` (centres undefined), for which the IC50 (usually the midpoint of a concentration-inhibition curve) in data set [1] is more than 10000 nM.

Turning to `COc1ccc(N(C(=O)c2ccccc2)C(C(=O)NC[C@@H](C)O)c2ccccc2F)c(OC)c1` (some centres undefined), the logD – broadly, the decadic logarithm of the distribution of all forms, ionised or not, between an organic phase and buffer at a given pH – in [2] turned out to be 2.55. Also, the IC50 in data set [1] was 63.1 nM. In addition, the microsomal CLint (as a rule, the capacity of the preparation to metabolise the compound, expressed as a volume cleared per time) in data set [3] (liver microsomes) is 104 µL/min/mg. Besides, the intrinsic metabolic clearance (hepatocyte CLint) (as a rule, a measure of how fast metabolising enzymes remove a compound, apart from limits set by blood flow) in [4] was more than 150 µL/min/1e6 cells.

For `COc1ccc(N(C(=O)c2occc2CO)C(C(=O)NC[C@@H](C)O)c2ccccc2F)c(OC)c1` (some centres undefined), the logD in data set [2] was determined as 1.4. In [3] (microsomes), the intrinsic clearance (microsomal CLint) is 12 µL/min/mg. Further, in data set [4], the hepatocyte CLint was 8 µL/min/1e6 cells.

On to `COc1ccc(N(C(=O)c2occc2CN(C)C)C(C(=O)NC[C@@H](C)O)c2ccccc2F)c(OC)c1` (some centres undefined), for which, in [1], the IC50 is 3160 nM. The microsomal CLint in data set [3] (liver microsomes) is 12 µL/min/mg. Further, the hepatocyte CLint in [4] is less than 3 µL/min/1e6 cells.

Take `COCc1ccoc1C(=O)N(c1ccc(OC)cc1OC)C(C(=O)NC[C@@H](C)O)c1ccccc1F` (some centres undefined): in [2], the logD is 2. Also, the concentration for half-maximal inhibition (IC50) in [1] was 100 nM. Further, the microsomal CLint in data set [3] (liver microsomes) was found to be 76 µL/min/mg. The hepatocyte CLint in data set [4] stood at 35 µL/min/1e6 cells.

As for `COc1ccc(N(C(=O)c2ccccc2)C(C(=O)NC2CCCC2)c2ccccc2F)c(OC)c1` (centres undefined), the logD in data set [2] was 3.9. Besides, the IC50 in [1] is 25.1 nM; in data set [8] it was 39.8 nM; in data set [10], 794 nM; in [11], 31.6 nM. The outcome in data set [5], in data set [6] and in data set [7] was inactive. Also, the EC50 (as a rule, the concentration giving half of the maximal effect) in data set [9] is 123 nM.

Turning to `COc1ccc(N(C(=O)c2occc2C)C(C(=O)NC[C@@H](C)O)c2ccccc2F)c(OC)c1` (some centres undefined), in data set [1], the half-inhibitory concentration (IC50) was 20 nM. Also, the intrinsic clearance (microsomal CLint) in data set [3] (liver microsomes) stood at 126 µL/min/mg. Also, the hepatocyte CLint in [4] came out at 87 µL/min/1e6 cells.

Take `COc1ccc(N(C(C)=O)C(C(=O)NC2CCCC2)c2ccccc2F)c(OC)c1` (centres undefined): in data set [1], the IC50 was 794 nM.

The compound `COc1ccc(N(C(=O)c2ccoc2Cl)C(C(=O)NC[C@@H](C)O)c2ccccc2F)c(OC)c1` (some centres undefined) displayed a logD in data set [2] of 2.4. Also, the IC50 in data set [1] was 316 nM. Besides, the microsomal CLint in [3] (liver microsomes) amounted to 48 µL/min/mg. Besides, in data set [4], the hepatocyte CLint came to 33 µL/min/1e6 cells.

In the case of `COc1ccc(N(C(=O)c2ccccc2)C(C)C(=O)NC2CCCC2)c(OC)c1` (centres undefined), the IC50 in data set [1] is more than 10000 nM.

`COc1ccc(N(C(=O)c2ccoc2C)C(C(=O)NC[C@@H](C)O)c2ccccc2F)c(OC)c1` (some centres undefined): in data set [1], the IC50 is 39.8 nM. For the same compound, the intrinsic clearance (microsomal CLint) in data set [3] (liver microsomes) came out at 134 µL/min/mg. In addition, the hepatocyte CLint in data set [4] came to 75 µL/min/1e6 cells.

As to `COc1ccc(N(C(=O)c2ccccc2)C(C(=O)NC(C)CN(C)C)c2ccccc2F)c(OC)c1` (centres undefined), the IC50 in data set [1] was 1000 nM. Further, the microsomal CLint in [3] (liver microsomes) turned out to be 135 µL/min/mg. In addition, in data set [4], the hepatocyte CLint was 33 µL/min/1e6 cells.

Turning to `COc1ccc(N(C(=O)c2ccccc2)C(C(=O)NC[C@H](C)O)c2ccccc2F)c(OC)c1` (some centres undefined), the concentration for half-maximal inhibition (IC50) in [1] was more than 100 nM.

With `COc1ccc(N(C(=O)c2occc2Cl)C(C(=O)NC[C@@H](C)O)c2ccccc2F)c(OC)c1` (some centres undefined), the logD in [2] turned out to be 2.2. For the same compound, the IC50 in data set [1] is 200 nM. In addition, the microsomal CLint in data set [3] (liver microsomes) amounted to 148 µL/min/mg. Also, in [4], the intrinsic metabolic clearance (hepatocyte CLint) amounted to 59 µL/min/1e6 cells.

Take `COc1ccc(N(C(=O)c2ccco2)C(C(=O)NC2CCCC2)c2ccccc2F)c(OC)c1` (centres undefined): the 50% inhibitory concentration (IC50) was 126 nM in data set [1], 79.4 nM in data set [8], 3160 nM in [10] and 251 nM in [11]. Besides, the intrinsic metabolic clearance (microsomal CLint) in data set [3] (liver microsomes) was more than 150 µL/min/mg. In addition, the hepatocyte CLint in [4] is more than 150 µL/min/1e6 cells. Besides, the result in data set [5], in data set [6] and in [7] was inactive.

As to `COc1ccc(N(C(=O)c2ccccc2)C(C(=O)O)c2ccccc2F)c(OC)c1` (centres undefined), the IC50 in [1] is more than 10000 nM.
